Measured values reported in ChEMBL document CHEMBL1141783, “Neuroprotective and antioxidant activity of compounds from the aerial parts of Dioscorea opposita” (2005).

Experiments:
[1] = Neuroprotective activity in Swiss-Webster mouse neocortical cells with oxygen and glucose deprivation assessed as decrease in lactic dehydrogenase leakage at 3.70 uM; format: functional; design: scale not given: the % may be the effect or the level left
Method in brief: (§1)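 Cultured neocortical cells were exposed to OGD with compound at one of three final concentrations; controls received the same volume of glucose-free Earle's buffer instead. For OGD, the chamber was flushed with 95% N2/5% CO2 for 10 min, sealed, and kept at 37 °C for 25 min, followed by 30 min under normal conditions. The treatment was repeated twice, and cells were held 6 h at 37 °C after the last one. LDH was measured in medium and in freeze-thaw lysate. Leakage = extracellular/(extracellular+intracellular) ×100%.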

Plasma [2] = test: Antioxidant activity in New Zealand White rabbit plasma assessed as increase in conjugated diene formation at 3.70 uM by thiobarbituric acid method; format: functional, Oryctolagus cuniculus
Method in brief: (§2)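 LDL was isolated from New Zealand White rabbit plasma, and its susceptibility to oxidation was measured by a previously published method. Each compound was tested at three final concentrations. Freshly prepared vitamin C served as the positive control.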

Brain [3] = test: Antioxidant activity in rat brain assessed as malondialdehyde level at 37 uM by thiobarbituric acid method; format: functional
Method in brief: (§3)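 Rat brain MDA was measured by the thiobarbituric acid method, following a previously published protocol. Each compound was tested at three final concentrations. Freshly prepared vitamin C served as the positive control.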

Brain [4] = test: Antioxidant activity in rat brain assessed as malondialdehyde level at 3.70 uM by thiobarbituric acid method; format: functional; method in brief: as §3
[5] = Neuroprotective activity in Swiss-Webster mouse neocortical cells with oxygen and glucose deprivation assessed as decrease in lactic dehydrogenase leakage at 370 uM; format: functional; design: scale not given: the % may be the effect or the level left; method in brief: as §1
Plasma [6] = test: Antioxidant activity in New Zealand White rabbit plasma assessed as increase in conjugated diene formation at 370 uM by thiobarbituric acid method; format: functional, Oryctolagus cuniculus; method in brief: as §2
Plasma [7] = test: Antioxidant activity in New Zealand White rabbit plasma assessed as increase in conjugated diene formation at 37 uM by thiobarbituric acid method; format: functional, Oryctolagus cuniculus; method in brief: as §2
[8] = Neuroprotective activity in Swiss-Webster mouse neocortical cells with oxygen and glucose deprivation assessed as decrease in lactic dehydrogenase leakage at 37 uM; format: functional; design: scale not given: the % may be the effect or the level left; method in brief: as §1
Brain [9] = test: Antioxidant activity in rat brain assessed as malondialdehyde level at 370 uM by thiobarbituric acid method; format: functional; method in brief: as §3
Plasma [10] = test: Antioxidant activity in New Zealand White rabbit plasma assessed as increase in conjugated diene formation at 2.17 uM by thiobarbituric acid method; format: functional, Oryctolagus cuniculus; method in brief: as §2
Plasma [11] = test: Antioxidant activity in New Zealand White rabbit plasma assessed as increase in conjugated diene formation at 21.7 uM by thiobarbituric acid method; format: functional, Oryctolagus cuniculus; method in brief: as §2
[12] = Neuroprotective activity in Swiss-Webster mouse neocortical cells with oxygen and glucose deprivation assessed as decrease in lactic dehydrogenase leakage at 217 uM; format: functional; design: scale not given: the % may be the effect or the level left; method in brief: as §1
Brain [13] = test: Antioxidant activity in rat brain assessed as malondialdehyde level at 2.17 uM by thiobarbituric acid method; format: functional; method in brief: as §3
[14] = Neuroprotective activity in Swiss-Webster mouse neocortical cells with oxygen and glucose deprivation assessed as decrease in lactic dehydrogenase leakage at 21.7 uM; format: functional; design: scale not given: the % may be the effect or the level left; method in brief: as §1
Brain [15] = test: Antioxidant activity in rat brain assessed as malondialdehyde level at 217 uM by thiobarbituric acid method; format: functional; method in brief: as §3
Brain [16] = test: Antioxidant activity in rat brain assessed as malondialdehyde level at 21.7 uM by thiobarbituric acid method; format: functional; method in brief: as §3
[17] = Neuroprotective activity in Swiss-Webster mouse neocortical cells with oxygen and glucose deprivation assessed as decrease in lactic dehydrogenase leakage at 2.17 uM; format: functional; design: scale not given: the % may be the effect or the level left; method in brief: as §1
Plasma [18] = test: Antioxidant activity in New Zealand White rabbit plasma assessed as increase in conjugated diene formation at 217 uM by thiobarbituric acid method; format: functional, Oryctolagus cuniculus; method in brief: as §2
Brain [19] = test: Antioxidant activity in rat brain assessed as malondialdehyde level at 568 uM by thiobarbituric acid method; format: functional; method in brief: as §3
Plasma [20] = test: Antioxidant activity in New Zealand White rabbit plasma assessed as increase in conjugated diene formation at 568 uM by thiobarbituric acid method; format: functional, Oryctolagus cuniculus; method in brief: as §2

| SMILES | Activity [1] [%] | Activity (Plasma [2]) [%] | Activity (Brain [3]) [nmol/mg protein] | Activity (Brain [4]) [nmol/mg protein] | Activity [5] [%] | Activity (Plasma [6]) [%] | Activity (Plasma [7]) [%] | Activity [8] [%] | Activity (Brain [9]) [nmol/mg protein] | Activity (Plasma [10]) [%] | Activity (Plasma [11]) [%] | Activity [12] [%] | Activity (Brain [13]) [nmol/mg protein] | Activity [14] [%] | Activity (Brain [15]) [nmol/mg protein] | Activity (Brain [16]) [nmol/mg protein] | Activity [17] [%] | Activity (Plasma [18]) [%] | Activity (Brain [19]) [nmol/mg] | Activity (Plasma [20]) [%] |
| --- | --- | --- | --- | --- | --- | --- | --- | --- | --- | --- | --- | --- | --- | --- | --- | --- | --- | --- | --- | --- |
| COC1=CC(=O)c2c(ccc3cc(O)c(O)cc23)C1=O | 38.3 | 67.46 | 1.43 | 1.52 | 36.58 | 95.09 | 112.97 | 41.09 | 1.23 | – | – | – | – | – | – | – | – | – | – | – |
| COc1cc(-c2cc(=O)c3c(O)cc(O)cc3o2)ccc1O[C@@H]1O[C@H](CO)[C@@H](O)[C@H](O)[C@H]1O | – | – | – | – | – | – | – | – | – | 51.62 | 30.16 | 21.14 | 1.46 | 22.74 | 1.16 | 1.43 | 25.52 | 0.32 | – | – |
| O=C1O[C@H]([C@@H](O)CO)C(O)=C1O [ASCORBIC ACID] | – | – | – | – | – | – | – | – | – | – | – | – | – | – | – | – | – | – | 1.35 | 0.17 |
| COc1cc(-c2cc(=O)c3c(O)cc(O[C@@H]4O[C@H](CO)[C@@H](O)[C@H](O)[C@H]4O)cc3o2)ccc1O | – | – | – | – | – | – | – | – | – | 62.24 | 66.21 | 21.99 | 1.37 | 22.51 | 0.95 | 1.19 | 27.35 | 11.52 | – | – |
